Measured values from PMC8760168 (Current drug metabolism, 2021).
“And” between values parts separate entries of the source, which are not always exact repeats. Identical values can stand only once.

Tests used:
[1] = neutral pH; cited from earlier work
GABAA receptors = conditions: read-out: receptor affinity (EC50); no reference given; cited from earlier work
[2] = cited from earlier work
[3] = Imaging mass spectrometry of lung after oral administration; assay type: in vivo, Swiss Webster mice; conditions: 25 mg/kg oral, lungs harvested after 1 h, 50 μm resolution
Method in brief: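 Female Swiss Webster mice dosed orally. Lungs excised, frozen briefly on dry-ice vapour, stored at −80°C, then equilibrated to −20°C for 30 min. 20-micron cryosections thaw-mounted, rinsed with 0.1% TFA and dried 1 h. 2,5-Dihydroxyacetophenone matrix (50 mg/mL) sprayed in layers. MALDI-TOF/TOF in reflectron MS/MS mode, transitions m/z 416>372 and 416>331.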

[4] = Phase II stability assay, glucuronidation, mouse liver S9; assay type: in vitro ADME
Method in brief: (§1)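 Glucuronidation: test compound 10 μM in phosphate buffer pH 7.4 with UDP-glucuronic acid, saccharic-1,4-lactone, MgCl2 and alamethicin, 37°C. Started with human or mouse liver S9 (0.5 mg/mL protein). Short assay sampled 0–120 min; long assay (mouse) sampled 1–24 h. Quenched in acetonitrile with internal standard, then LC-MS/MS. t1/2 from ln area ratio. Long assay: first-order k from glucuronide area ratio. Two independent assays, triplicate.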

[5] = Quantification of MIDD0301 and MIDD0301 metabolites in urine and feces; assay type: in vivo, Swiss Webster mice; conditions: for Feces & Urine (%) 0-48 hours / Feces (%) 0-24 hours / Feces (%) 24-48 hours / Urine (%) 0-24 hours / Urine (%) 24-48 hours: % of moles of MIDD0301 administered
Method in brief: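 Seven-week-old female mice housed singly in metabolic cages; n = 3 per route. Dosing: oral 750 μg, IP 750 μg (50% propylene glycol/PBS) or IV 250 μg (PBS). Urine and feces collected at 0–24 and 24–48 h and stored at −20°C. Extracted with internal standards, ultrafiltered, then C18 LC-MS/MS with positive MRM against synthesized-standard calibration curves. Reported as % of moles administered.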

CYP3A4 = CYP3A4 (Homo sapiens, UniProt P08684); assay: CYP3A4 inhibition assay; conditions: recombinant CYP3A4, fluorescent substrate
[6] = Phase I microsomal stability assay, dog liver microsomes; assay type: in vitro ADME; conditions: NADPH, 10 μM, 0.5 mg/mL protein, two hours
Method in brief: (§2)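 Test compound at 10 μM in phosphate buffer pH 7.4 with NADPH regenerating system, preincubated 5 min at 37°C. Started with dog, mouse or rat liver microsomes or human liver fraction (0.5 mg/mL protein).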

[7] = Phase I microsomal stability assay, mouse liver microsomes; assay type: in vitro ADME; conditions: NADPH, 10 μM, 0.5 mg/mL protein, two hours
Method in brief: as §2

[8] = repeated high dose exposure in rodents; cited from earlier work
[9] = Phase I microsomal stability assay, human liver fraction; assay type: in vitro ADME; conditions: NADPH, 10 μM, 0.5 mg/mL protein, two hours
Method in brief: as §2

[10] = Phase II stability assay, glucuronidation, human liver S9; assay type: in vitro ADME; conditions: human liver S9, UDP-GlcUA, alamethicin, saccharolactone, 10 μM
Method in brief: as §1

[11] = Phase I microsomal stability assay, rat liver microsomes; assay type: in vitro ADME; conditions: NADPH, 10 μM, 0.5 mg/mL protein, two hours
Method in brief: as §2

[12] = Phase II stability assay, glucosidation, mouse kidney S9; assay type: in vitro ADME; conditions: mouse kidney S9, UDP-Glc
Method in brief: (§3)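 Glucosidation: test compound 10 μM in phosphate buffer pH 7.4 with UDP-glucose, gluco-1,5-lactone, MgCl2 and alamethicin, 37°C. Started with mouse liver or kidney S9 (0.5 mg/mL protein). Sampled 0–120 min; long assay (kidney) sampled 1–24 h. Quenched in acetonitrile with internal standard, then LC-MS/MS. t1/2 from ln area ratio. Long assay: first-order k from glucoside area ratio. Two independent assays, triplicate.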

[13] = Phase II stability assay, glucosidation, mouse liver S9; assay type: in vitro ADME; conditions: mouse liver S9, UDP-Glc
Method in brief: as §3

[14] = Pharmacokinetic studies in mice; assay type: in vivo, Swiss Webster mice
Method in brief: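 Six-week-old female mice given 25 mg/kg by gavage (2% PEG in 2% aqueous HPMC), 25 mg/kg IP (50% propylene glycol/50% PBS pH 7.2) or 1 mg/kg tail vein (PBS pH 7.2). Blood, lung and non-perfused brain taken at 10–1,440 min, n = 4 (oral, IP) or 8 (IV). Methanol extraction with internal standard, then LC-MS/MS. Two-compartment model; half-lives from elimination rates.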

[15] = four hours; cited from earlier work

Sequence of CYP3A4 (P08684 whole entry): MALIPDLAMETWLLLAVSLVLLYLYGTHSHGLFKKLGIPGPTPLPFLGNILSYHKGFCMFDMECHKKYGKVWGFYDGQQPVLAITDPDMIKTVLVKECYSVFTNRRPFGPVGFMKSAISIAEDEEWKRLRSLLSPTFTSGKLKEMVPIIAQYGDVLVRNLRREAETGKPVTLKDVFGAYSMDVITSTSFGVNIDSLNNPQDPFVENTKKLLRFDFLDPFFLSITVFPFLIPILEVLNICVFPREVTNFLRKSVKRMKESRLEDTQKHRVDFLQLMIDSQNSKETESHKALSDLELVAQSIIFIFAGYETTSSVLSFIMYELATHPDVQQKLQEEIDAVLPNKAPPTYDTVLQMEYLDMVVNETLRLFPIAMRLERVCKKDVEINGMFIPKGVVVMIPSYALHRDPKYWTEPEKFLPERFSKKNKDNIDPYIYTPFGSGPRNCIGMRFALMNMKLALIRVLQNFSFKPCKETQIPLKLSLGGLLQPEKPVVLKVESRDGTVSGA

## C[C@H]1N=C(c2ccccc2F)c2cc(Br)ccc2-n2cnc(C(=O)O)c21 [MIDD0301]
[1]
  aqueous solubility: high
GABAA receptors
  EC50: 72 nM
[2]
  brain absorption: very little
[2]; high single or repeated dosing
  central nervous system effects: no observed central nervous system effects
[3]
  spatial distribution in mouse lung (IMS): uniform distribution
[4]; mouse liver S9, UDP-GlcUA, alamethicin, saccharolactone, 10 μM
  half-life, conversion to glucuronide: 2.38 h
[4]; mouse liver S9, monitored for 8 h
  reaction rate, formation of MIDD0301 glucuronide (first order kinetics): 0.0042 min⁻¹
[5]; IP, 750 μg
  Feces & Urine (%) 0-48 hours: 43.9 ± 6.24%
  Feces (%) 0-24 hours: 43.2% and 43.2 ± 5.9%
  Feces (%) 24-48 hours: 0.3 ± 0.1%
  Urine (%) 0-24 hours: 0.3% and 0.3 ± 0.2%
  Urine (%) 24-48 hours: 0.1 ± 0.04%
[5]; IV, 250 μg
  Feces & Urine (%) 0-48 hours: 32% and 32.0 ± 3.7%
  Feces (%) 0-24 hours: 30.4% and 30.4 ± 3.4%
  Feces (%) 24-48 hours: 1.2 ± 0.2%
  Urine (%) 0-24 hours: 0.4% and 0.4 ± 0.1%
  Urine (%) 24-48 hours: <LOD
[5]; oral, 750 μg
  Feces & Urine (%) 0-48 hours: 55.1% and 55.1 ± 5.7%
  Feces (%) 0-24 hours: 54.3% and 54.3 ± 5.2%
  Feces (%) 24-48 hours: 0.7% and 0.7 ± 0.4%
  Urine (%) 0-24 hours: 0.1% and 0.1 ± 0.01%
  Urine (%) 24-48 hours: <LOD
[5]; oral, from unconjugated MIDD0301 excreted, 32% IV versus 55.1% oral
  bioavailability: ≤ 77%
CYP3A4; 10 μM
  % inhibition of CYP3A4 activity: less than 1%
[6]
  metabolic conversion of MIDD0301: not observed
[7]
  metabolic conversion of MIDD0301: not observed
[8]
  adverse effects: did not cause any adverse effects
[9]
  metabolic conversion of MIDD0301: not observed
[10]
  half-life, conversion to glucuronide: 4 h
[11]
  metabolic conversion of MIDD0301: not observed
[12]
  reaction rate, formation of MIDD0301 glucoside: 0.0038 min⁻¹
[12]; 10 μM
  half-life, glucosidation: 4.93 h
[13]
  conversion of MIDD0301 (glucosidation): did not observe conversion
[14]; 1 mg/kg IV tail vein injection, blood, lung, brain
  half-lives: 1 to 2 h
[14]; 1 mg/kg IV, aqueous solution
  tolerability of tail vein injection: well-tolerated without signs of irritation
[14]; 25 mg/kg IP, throughout the study
  signs of toxicity: no signs of toxicity
[14]; 25 mg/kg oral
  blood concentration after 24 h: 12 nM
  brain concentration after 24 h: less than 3 nM
  lung concentration after 24 h: less than 3 nM
[14]; 25 mg/kg oral gavage
  tmax: 0.333 h
[14]; 25 mg/kg oral, non-perfused brains
  brain concentration as % of the corresponding blood concentrations: less than 7%
[14]; 25 mg/kg oral, based on calculated elimination rates, two compartment model
  half-lives for blood and lung: 4 to 5 h
[14]; IP administration
  drug half-life in blood, lung, and brain: 4 to 6 h
[14]; oral administration
  drug half-life in blood, lung, and brain: 4 to 6 h

## C#Cc1ccc2c(c1)C(c1ccccc1F)=N[C@H](C)c1c(C(=O)OCC)ncn1-2 [SH-053-2’F-R-CH3]
[15]
  metabolic stability: metabolized fully within four hours

## C#Cc1ccc2c(c1)C(c1ccccc1F)=N[C@H](C)c1c(C(=O)NC)ncn1-2 [MP-III-022]
[15]
  metabolic stability: stable

## Cc1c(O)cccc1C(=O)N[C@@H](CSc1ccccc1)[C@H](O)CN1C[C@H]2CCCC[C@H]2C[C@H]1C(=O)NC(C)(C)C [nelfinavir, reference compound]
CYP3A4; 100 μM
  inhibition of CYP3A4 activity: completely inhibited
